HSV augment = HSV replication enhancement; HSV replication augmentation in cells, fold increase; maximum fold increase; 220,000 tested, 0.005% active; AID 1956; in the data active = maximum fold increase above about 1.5; inconclusive = no clear call, values can overlap the other calls; tested in PC3 cells
Dynein transport = dynein cargo transport inhibition. 3617.4 mouse cells, GR-EGFP nuclear translocation imaging; test concentration mostly 20 µM; stimulated with dexamethasone, 1 µM; stronger effect = lower value. z-score, hits read low. 220,000 tested, 0.47% active;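 active = plate z-score of nuclear minus cytoplasmic receptor signal below a set negative limit, without overly bright fluorescence or cell loss, cut at about -3.5 in these data, passing the limit was not always enough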;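 also: z-score of nuclear minus cytoplasmic ring GR-EGFP intensity difference per well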
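Buffer or medium: tet-free, stripped-serum medium; Also added: dexamethasone, 1.0 µM final; Technique: high-content fluorescence imaging after fixation; Times: 48 h induction, 1 h compound, 30 min dex at 37 °C; Read-out: per-cell GR-EGFP intensity, nucleus versus surrounding cytoplasmic ring, well-averaged.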
PERK inh = inhibitors of human PERK kinase. Q9NZJ5. CHO PERK-DD fusion, SEAP luminescence translation reporter. inhibition, % at 5.6 µM. 220,000 tested, 0.17% active;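 active = inhibition above the mean inhibition of all tested compounds plus 3 SD, set separately per screening campaign, cut at about 2.9% in these data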;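 also: PERK kinase domain activated by AP20187 dimerizer at 100 nM; 0% = DMSO with dimerizer and 100% = rapamycin at 8.4 µM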
Autophagy HCS = modulators of autophagy. MEF GFP-LC3 puncta imaging; test concentration mostly 10 µM. calls only at 10 µM (by protocol). 190,000 tested, 0.98% active. AID 463193;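 active = percentage of spot-positive cells more than 3 SD above its plate mean, without a fluorescence outlier flag or 80% toxicity; inconclusive = no clear call, values can overlap the other calls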;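 also: spot-positive cell cutoff set from DMSO-treated cells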
Tb hexokinase = blocks Trypanosoma brucei hexokinase 1 activity | recombinant TbHK1, G6PDH-coupled NADH A340 | inhibition, % at 10 µM | 220,000 tested, 0.11% active | AID 1430;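 active = inhibition of 50% or more in the single-dose primary screen; inactive = inhibition below 50%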
HKDC1 inh = HKDC1 (human) hexokinase inhibition. Q2TB90. recombinant HKDC1, G6PDH/diaphorase resazurin coupled fluorescence. inhibition, % at 20 µM. AID 493160. 340,000 tested, 0.16% active;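 active = inhibition above about 35% when tested at 20 µM, limit read from the data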;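 also: plate controls were DMSO wells with enzyme for no effect and DMSO wells lacking enzyme for full effect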
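Assay system: recombinant HKDC1 hexokinase; detection: coupled resazurin fluorescence, excitation 525 nm, emission 613 nm; benchmarks: DMSO-plus-enzyme-mix negative control, buffer-substituted positive control; compound dosing: single 20 µM dose; schedule: 90 min at room temperature in dark; also added: glucose plus 1 mM ATP as hexokinase substrates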
Dynein confirm = dynein cargo transport inhibition, confirmation; shares compounds with Dynein transport; 3617.4 GR-EGFP nuclear translocation imaging, dexamethasone-induced; calls only at 20 µM; 1,000 tested, 69% active; AID 463116;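 active = inhibition of receptor movement into the nucleus at or above a set limit in both runs, with normal cell brightness and cell count; inconclusive = limit reached in only one run, brightness and count normal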;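 also: dexamethasone at 1 µM final in well for 30 min; nuclear minus cytoplasmic GR-EGFP mean intensity difference in channel 2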
Active calls of the source: *; i = inactive; ? = inconclusive; nt = no result shown; + = active, no number. Rows were chosen to be rich in hits. Some 1.2% of all compounds tested hit in one or more screens of this group.

SMILES	HSV augment	Dynein transport	PERK inh	Autophagy HCS	Tb hexokinase	HKDC1 inh	Dynein confirm
N#CCCN(C(=O)CCl)c1cccc(Cl)c1	i	-3.8*	1	i	-8	6	+
CCOC(=O)N1CCN(C(=O)C2CCN(C(=O)c3ccc(C(C)(C)C)cc3)CC2)CC1	nt	nt	nt	nt	nt	-3	nt
CC(=O)N1CCN(c2ccc(NC(=O)c3ccc([N+](=O)[O-])o3)cc2Cl)CC1	nt	nt	nt	nt	nt	0	nt
Cc1ccc2nc(/C(C#N)=C\c3ccc(N4CCOCC4)o3)[nH]c2c1	?	-6.6	0	?	-13	11	+
CCCCNC1C(CC)C(CCC)C(C#N)(C#N)C1(C#N)C#N (configuration not stated)	i	-3.6*	-1	i	3	-6	+
CCCc1nc2sc3c(=O)[nH]cnc3c2c2c1CCCC2	i	0.19	1	nt	-13	nt	nt
COc1ccc(C2=NN(c3ccc(C=O)cc3)C(c3ccccc3)C2)cc1 (configuration not stated)	nt	nt	nt	nt	nt	2	nt
O=c1oc2c3c4c(cc2c(C(F)(F)F)c1CCN1CCOCC1)CCCN4CCC3	?	-5.7*	-1	?	-13	2	+
Cc1ccc(N2C(=O)CC(Sc3ncn[nH]3)C2=O)cc1C (configuration not stated)	i	-6*	0	i	1	2	i
Cc1ccc(S(=O)(=O)/N=C2\C=C(NS(=O)(=O)c3ccccc3)C(=O)c3ccccc32)c(C)c1	nt	nt	nt	nt	nt	27	nt
N#Cc1c(Cl)c(Cl)c2nnc(-c3ccc(Br)cc3)n2c1Cl	i	-6.3*	0	i	-16	nt	+
COC(=O)[C@]1(Cc2ccccc2)N[C@H](CN(C)C(=O)Nc2ccc(OC)cc2)[C@@H]2C(=O)N(Cc3ccccc3)C(=O)[C@@H]21	nt	nt	nt	nt	nt	-1	nt
O=C(/C=C/c1cccnc1)/C=C/c1cccnc1	i	-6.4*	-1	nt	-48	12	+
CCN1CCN(c2ccc(NC(=O)c3ccc([N+](=O)[O-])o3)cc2Cl)CC1	i	-4.2*	0	i	-12	1	+
Cc1ccccc1CS(=O)(=O)c1nnc([C@H](Cc2ccccc2)NC(=O)OC(C)(C)C)o1	i	-5.5*	0	i	-2	1	+
O=C(/C=C/c1ccccc1Cl)c1cccnc1	i	-4.2*	0	i	-26	10	+
O=C(/C=C/c1ccc(F)cc1)c1ccccc1Br	i	-5.7*	1	i	-8	20	+
COCc1c(C(=O)NCCc2ccc(OC(F)F)cc2)oc2ccccc12	nt	nt	nt	nt	nt	-1	nt
CCCOc1ccc(C(=O)N2CCN(Cc3ccc4c(c3)OCO4)CC2)cc1	nt	nt	nt	nt	nt	-8	nt
O=C(OCn1ncc(Br)c(Br)c1=O)c1ccc(F)cc1	i	-5.1*	-1	i	1	28	+
O=C1CC(Sc2ncccn2)C(=O)N1c1ccccc1 (configuration not stated)	i	-1.1	1	i	-2	-5	nt
CCN1C(=O)C(=O)N(CC(=O)N2CCN(c3ccccc3)CC2)C1=O	nt	nt	nt	nt	nt	-9	nt
CCC(C)(C)c1ccc(OCCCC[n+]2cccc(C)c2)c(C(C)(C)CC)c1	i	-4.8*	1	i	14	13	i
CN(C)S(=O)(=O)c1cccc(-n2sc3ccccc3c2=O)c1	i	-3.6*	0	i	86*	4	i
C=C1C(=O)[C@@]23[C@H](O)C[C@@H]4C(C)(C)CC[C@H](O)[C@]4(C)[C@@H]2C[C@H](O)[C@@H]1[C@H]3O	i	-5.1*	1	i	7	-5	+
SMILES	HSV augment	Dynein transport	PERK inh	Autophagy HCS	Tb hexokinase	HKDC1 inh	Dynein confirm
NC(=O)c1ccc(NC(=O)CSc2nc3ccccc3c(=O)n2CCCN2CCOCC2)cc1	nt	nt	nt	nt	nt	0	nt
CCCn1nnc(NC(=O)c2cccc(OCC(C)C)c2)n1	i	2.3	0	i	5	0	nt
C=C1C(=O)[C@@]23[C@H](O)C[C@@H]4C(C)(C)CC[C@H](O)[C@@]4(C)[C@@H]2CC[C@@H]1[C@H]3O	i	-5.5*	0	i	-1	6	+
CN(C)c1ccc(/C=C2\CCC/C(=C\c3ccccc3)C2=O)cc1	?	-6.3	2	i	-5	4	i
Cc1cc(/C=C2\Sc3ccccc3N2C)cc(C)[n+]1CC1CCCO1 (configuration not stated)	nt	-5.6	0	+	4	-4	i
N#Cc1ccc(/C=C/C(=O)c2cccnc2)cc1	i	-5*	1	i	-15	-4	+
Nc1cccc2c1C(=O)N(C(=O)/C=C/c1cccc(F)c1)C2=O	i	-4.3*	0	i	-16	18	+
CC(C)(C)c1ccc(C(=O)CC(Sc2ccc(Cl)cc2)C(=O)O)cc1 (configuration not stated)	i	-4.6*	0	i	-1	5	+
CCN(CC)c1ccc(/C=C/C(=O)c2ccc(Br)cc2)cc1	nt	-6.9	2	+	-6	-2	+
Oc1ccccc1N=Cc1c(O)ccc2ccccc12	i	-1.5	0	nt	5	10	nt
CC(=O)Oc1ccc(-c2csc(Nc3ccc(S(N)(=O)=O)cc3)n2)cc1	i	1.6	0	i	-20	-8	nt
Cc1nc([N+](=O)[O-])c(Br)n1Cc1ccccc1	i	-5.9*	1	nt	-20	8	+
CCOC(=O)c1sc2ncc([N+](=O)[O-])cc2c1N	i	0.22	-1	nt	-15	-1	nt
COc1ccc(C(=O)NCCCNC(=O)c2ccccn2)cc1	nt	nt	nt	nt	nt	0	nt
Cn1nc([N+](=O)[O-])c(C(C#N)c2nc3ccccc3n2C)c(Cl)c1=O (configuration not stated)	i	-3.6*	0	i	-7	-2	i
CCc1ccc(N(CC(=O)NC2CCCC2)C(=O)CCC(=O)Nc2ccccn2)cc1	nt	nt	nt	nt	nt	0	nt
Cc1nc(CNC(=O)c2ccccc2OC2CCN(S(C)(=O)=O)CC2)cs1	i	0.19	1	i	-1	0	nt
COc1ccc(C(=O)n2nc(-c3ccco3)nc2SC)cc1OC	i	-4*	0	i	2	3	i
O=[N+]([O-])c1ccc(Sc2nnnn2-c2ccccc2)nc1	i	-5.2*	1	i	4	11	+
COc1ccc(S(=O)(=O)N(C)C[C@H]2Oc3c(cccc3N(C)C)C(=O)N([C@H](C)CO)C[C@@H]2C)cc1	nt	nt	nt	nt	nt	1	nt
COc1cc(-c2c(C#N)c(N)nc3[nH]c(=S)[nH]c(=O)c23)ccc1O	nt	nt	nt	nt	nt	6	nt
